Laboratory results published in ChEMBL document CHEMBL2177085 (J Med Chem, 2012).

Columns and labels:
[1] = target: Platelet-derived growth factor receptor beta (Homo sapiens) (UniProt P09619); test: Inhibition of PDGFRbeta assessed as enzyme residual activity at 10 uM relative to untreated control
In short: (§1)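 Residual kinase activity at 10 μM compound, determined by a commercial kinase profiling service (Millipore) across 15 kinases of different classes. Each compound tested in duplicate.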

[2] = target: T1, Receptor-type tyrosine-protein kinase FLT3 (Homo sapiens, UniProt P36888); test: Inhibition of FLT3
T1 sequence (P36888 whole entry): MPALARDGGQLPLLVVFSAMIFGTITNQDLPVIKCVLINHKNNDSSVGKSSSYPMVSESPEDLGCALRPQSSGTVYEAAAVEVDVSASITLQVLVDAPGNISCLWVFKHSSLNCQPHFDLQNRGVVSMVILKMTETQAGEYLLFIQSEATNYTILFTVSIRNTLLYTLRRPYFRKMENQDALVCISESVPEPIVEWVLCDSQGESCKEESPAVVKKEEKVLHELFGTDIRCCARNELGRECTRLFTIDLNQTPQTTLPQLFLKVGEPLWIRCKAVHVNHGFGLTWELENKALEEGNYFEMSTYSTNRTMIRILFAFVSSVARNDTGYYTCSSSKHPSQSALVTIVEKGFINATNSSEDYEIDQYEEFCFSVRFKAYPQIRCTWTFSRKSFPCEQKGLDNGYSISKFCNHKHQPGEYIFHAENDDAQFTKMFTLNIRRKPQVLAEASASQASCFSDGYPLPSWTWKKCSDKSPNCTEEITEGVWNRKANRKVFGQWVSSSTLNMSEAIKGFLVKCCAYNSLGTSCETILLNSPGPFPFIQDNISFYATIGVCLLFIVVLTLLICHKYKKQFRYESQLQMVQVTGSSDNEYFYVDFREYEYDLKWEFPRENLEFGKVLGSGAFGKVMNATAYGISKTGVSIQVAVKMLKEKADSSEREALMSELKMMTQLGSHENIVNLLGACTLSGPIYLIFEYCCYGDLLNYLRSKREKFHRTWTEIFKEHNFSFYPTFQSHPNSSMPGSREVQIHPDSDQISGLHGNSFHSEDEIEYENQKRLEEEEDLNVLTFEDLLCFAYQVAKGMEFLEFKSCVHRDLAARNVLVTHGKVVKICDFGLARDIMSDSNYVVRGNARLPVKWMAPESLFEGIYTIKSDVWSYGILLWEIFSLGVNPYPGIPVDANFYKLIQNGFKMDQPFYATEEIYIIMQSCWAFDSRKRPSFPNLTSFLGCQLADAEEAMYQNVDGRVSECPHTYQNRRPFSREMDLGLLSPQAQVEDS
In short: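 Run as an outsourced kinase profiling service (Millipore IC50 Profiler), with the protocol referred to the provider. Gives IC50 values and residual activity at 10 μM test compound. Compounds tested in duplicate.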

[3] = target: Protein kinase C epsilon type (Homo sapiens) (UniProt Q02156); test: Inhibition of PKCepsilon assessed as enzyme residual activity at 10 uM relative to untreated control; in short: as §1
Sequence of Protein kinase C epsilon type (Homo sapiens) (Q02156 whole entry): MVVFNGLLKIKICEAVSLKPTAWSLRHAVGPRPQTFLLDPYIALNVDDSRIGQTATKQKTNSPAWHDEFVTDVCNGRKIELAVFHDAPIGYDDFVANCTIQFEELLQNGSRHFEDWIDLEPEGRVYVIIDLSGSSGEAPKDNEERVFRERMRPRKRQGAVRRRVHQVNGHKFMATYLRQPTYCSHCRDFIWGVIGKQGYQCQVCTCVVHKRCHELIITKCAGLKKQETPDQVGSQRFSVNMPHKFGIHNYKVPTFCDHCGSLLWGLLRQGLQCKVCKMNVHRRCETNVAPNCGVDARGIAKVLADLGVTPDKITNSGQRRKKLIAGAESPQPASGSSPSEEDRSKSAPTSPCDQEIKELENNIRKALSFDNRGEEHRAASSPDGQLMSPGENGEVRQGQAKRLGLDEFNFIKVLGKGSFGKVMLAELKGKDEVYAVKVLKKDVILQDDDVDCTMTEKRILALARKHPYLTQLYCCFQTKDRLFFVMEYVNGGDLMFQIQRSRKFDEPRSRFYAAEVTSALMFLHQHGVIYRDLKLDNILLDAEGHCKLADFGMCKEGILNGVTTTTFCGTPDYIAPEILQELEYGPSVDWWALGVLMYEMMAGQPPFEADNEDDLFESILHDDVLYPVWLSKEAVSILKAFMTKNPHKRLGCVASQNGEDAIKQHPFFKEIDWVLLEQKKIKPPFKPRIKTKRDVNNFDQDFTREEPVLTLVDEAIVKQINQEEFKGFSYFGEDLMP

[4] = target: CDK6/cyclin D3 (Homo sapiens) (UniProt P30281+Q00534); test: Inhibition of CDK6/cyclinD3 assessed as enzyme residual activity at 10 uM relative to untreated control; format: protein-complex assay; in short: as §1
MOLM-14 [5] = test: Cytotoxic activity against human MOLM14 cells assessed as cell viability at 0.5 uM incubated for 3 days by MTT assay; format: functional; details: MOLM-14, 72 h, read-out: Activity
In short: (§2)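 MTT viability: exponentially growing cells, 10 000 viable cells/well in RPMI plated overnight, then exposed to test compounds for 3 days (HT-29, Molm-14) or 5 days (Mkn-45) at 37 °C, 5% CO2. MTT added for 4 h, then SDS/HCl solubilization overnight and absorbance read at 562 nm. Viability is expressed relative to untreated cells (100%). Triplicate.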

MKN-45 [6] = test: Cytotoxic activity against human MKN45 cells assessed as cell viability at 0.5 uM incubated for 5 days by MTT assay; format: functional; details: MKN-45, 120 h, read-out: Activity; in short: as §2
[7] = target: Protein kinase C alpha type (Homo sapiens) (UniProt P17252); test: Inhibition of PKCalpha assessed as enzyme residual activity at 10 uM relative to untreated control; in short: as §1
[8] = target: Hepatocyte growth factor receptor (Homo sapiens) (UniProt P08581); test: Inhibition of MET assessed as enzyme residual activity at 10 uM relative to untreated control; in short: as §1
Sequence of Hepatocyte growth factor receptor (Homo sapiens) (P08581 whole entry): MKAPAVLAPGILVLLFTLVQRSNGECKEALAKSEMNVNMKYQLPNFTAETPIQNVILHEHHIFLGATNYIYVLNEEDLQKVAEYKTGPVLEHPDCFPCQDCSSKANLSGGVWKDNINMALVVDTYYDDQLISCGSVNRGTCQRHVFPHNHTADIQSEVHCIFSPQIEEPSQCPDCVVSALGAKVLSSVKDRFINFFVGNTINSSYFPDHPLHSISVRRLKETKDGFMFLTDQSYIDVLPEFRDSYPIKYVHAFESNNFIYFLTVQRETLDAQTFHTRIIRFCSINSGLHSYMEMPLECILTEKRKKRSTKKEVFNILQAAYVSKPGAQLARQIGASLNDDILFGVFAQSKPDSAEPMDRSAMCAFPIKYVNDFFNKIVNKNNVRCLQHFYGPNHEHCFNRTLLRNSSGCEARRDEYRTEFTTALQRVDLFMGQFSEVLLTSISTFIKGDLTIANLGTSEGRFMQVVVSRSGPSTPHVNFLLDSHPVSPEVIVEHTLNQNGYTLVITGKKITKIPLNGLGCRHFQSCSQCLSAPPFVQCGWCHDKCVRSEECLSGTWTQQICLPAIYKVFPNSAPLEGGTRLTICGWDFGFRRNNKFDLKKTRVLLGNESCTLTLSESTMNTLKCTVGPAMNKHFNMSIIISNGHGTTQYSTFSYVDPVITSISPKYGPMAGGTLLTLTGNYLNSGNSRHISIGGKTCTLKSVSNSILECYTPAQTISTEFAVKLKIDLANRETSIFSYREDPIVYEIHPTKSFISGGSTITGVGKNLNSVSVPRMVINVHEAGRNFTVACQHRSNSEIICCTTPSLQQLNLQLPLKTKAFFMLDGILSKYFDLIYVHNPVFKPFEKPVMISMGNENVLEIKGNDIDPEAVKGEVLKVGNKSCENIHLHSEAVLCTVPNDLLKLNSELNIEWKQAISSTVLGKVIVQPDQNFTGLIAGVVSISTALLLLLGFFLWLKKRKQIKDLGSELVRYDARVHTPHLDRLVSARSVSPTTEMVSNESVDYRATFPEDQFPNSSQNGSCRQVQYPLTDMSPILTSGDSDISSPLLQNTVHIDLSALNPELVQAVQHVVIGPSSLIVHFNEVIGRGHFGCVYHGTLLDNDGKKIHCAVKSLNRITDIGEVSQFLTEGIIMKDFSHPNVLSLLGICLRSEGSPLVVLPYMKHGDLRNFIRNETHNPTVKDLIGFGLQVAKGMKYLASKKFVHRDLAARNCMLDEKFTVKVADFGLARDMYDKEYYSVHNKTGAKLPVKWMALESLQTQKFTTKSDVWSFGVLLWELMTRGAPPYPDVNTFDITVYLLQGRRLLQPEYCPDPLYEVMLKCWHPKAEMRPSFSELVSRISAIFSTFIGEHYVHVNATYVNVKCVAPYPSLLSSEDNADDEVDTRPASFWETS

MKN-45 [9] = test: Induction of apoptosis in human MKN45 assessed as accumulation at subG1 phase at 1 uM incubated for 7 days by flow cytometry (reference value: 10.9 +/- 3.2%); format: functional
[10] = target: Glycogen synthase kinase-3 beta (Homo sapiens, UniProt P49841); test: Inhibition of GSK3beta
Sequence of Glycogen synthase kinase-3 beta (P49841 whole entry): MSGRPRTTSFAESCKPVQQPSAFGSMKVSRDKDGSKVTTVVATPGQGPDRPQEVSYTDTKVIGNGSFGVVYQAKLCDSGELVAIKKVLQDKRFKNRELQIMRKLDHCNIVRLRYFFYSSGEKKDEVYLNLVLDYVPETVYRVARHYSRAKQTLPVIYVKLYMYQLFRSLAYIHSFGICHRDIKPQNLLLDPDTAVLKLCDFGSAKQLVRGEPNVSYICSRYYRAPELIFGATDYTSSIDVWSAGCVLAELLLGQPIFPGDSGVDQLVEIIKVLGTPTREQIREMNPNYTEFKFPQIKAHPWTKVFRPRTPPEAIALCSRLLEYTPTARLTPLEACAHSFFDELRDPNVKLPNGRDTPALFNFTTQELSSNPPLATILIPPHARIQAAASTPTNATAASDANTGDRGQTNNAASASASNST
In short: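 IC50 determined by a commercial kinase profiling service (Millipore IC50 Profiler); duplicate testing.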

[11] = target: Angiopoietin-1 receptor (Homo sapiens) (UniProt Q02763); test: Inhibition of TIE2 assessed as enzyme residual activity at 10 uM relative to untreated control; in short: as §1
[12] = target: Vascular endothelial growth factor receptor 2 (Homo sapiens, UniProt P35968); test: Inhibition of VEGFR2 assessed as enzyme residual activity at 10 uM relative to untreated control; in short: as §1
[13] = target: Cyclin-dependent kinase 2/cyclin A (Homo sapiens) (UniProt P24941+P20248+P78396); test: Inhibition of CDK2/cyclinA assessed as enzyme residual activity at 10 uM relative to untreated control; format: protein-complex assay; in short: as §1
[14] = target: Protein kinase C gamma type (Homo sapiens) (UniProt P05129); test: Inhibition of PKCgamma assessed as enzyme residual activity at 10 uM relative to untreated control; in short: as §1
MKN-45 [15] = test: Induction of apoptosis in human MKN45 assessed as accumulation at subG1 phase at 5 uM incubated for 7 days by flow cytometry (reference value: 10.9 +/- 3.2%); format: functional
MOLM-14 [16] = test: Cytotoxic activity against human MOLM14 cells assessed as cell viability at 1 uM incubated for 3 days by MTT assay; format: functional; details: MOLM-14, 72 h, read-out: Activity; in short: as §2
MOLM-14 [17] = test: Cytotoxic activity against human MOLM14 cells assessed as cell viability at 50 uM incubated for 3 days by MTT assay; format: functional; details: MOLM-14, 72 h, read-out: Activity; in short: as §2
HUVEC = test: Induction of apoptosis in human HUVEC assessed as accumulation at subG1 phase at 2.6 uM incubated for 4 days by flow cytometry (reference value: 15.4 +/- 1.5%); format: functional
[18] = target: Cyclin-dependent kinase 1/cyclin B1 (Homo sapiens) (UniProt P06493+P14635); test: Inhibition of CDK1/cyclinB assessed as enzyme residual activity at 10 uM relative to untreated control; format: protein-complex assay; in short: as §1
Sequence of Cyclin-dependent kinase 1/cyclin B1 (Homo sapiens) (P06493 whole entry, looked up): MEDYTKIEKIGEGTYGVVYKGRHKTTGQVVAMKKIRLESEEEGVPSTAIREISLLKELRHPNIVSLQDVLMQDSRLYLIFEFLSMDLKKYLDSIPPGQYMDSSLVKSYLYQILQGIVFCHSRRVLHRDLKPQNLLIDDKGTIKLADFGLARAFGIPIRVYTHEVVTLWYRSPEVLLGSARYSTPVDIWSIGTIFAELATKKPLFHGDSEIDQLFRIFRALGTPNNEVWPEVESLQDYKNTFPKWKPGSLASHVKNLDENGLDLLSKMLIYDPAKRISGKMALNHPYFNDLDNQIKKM
Sequence of Cyclin-dependent kinase 1/cyclin B1 (Homo sapiens) (P14635 whole entry, looked up): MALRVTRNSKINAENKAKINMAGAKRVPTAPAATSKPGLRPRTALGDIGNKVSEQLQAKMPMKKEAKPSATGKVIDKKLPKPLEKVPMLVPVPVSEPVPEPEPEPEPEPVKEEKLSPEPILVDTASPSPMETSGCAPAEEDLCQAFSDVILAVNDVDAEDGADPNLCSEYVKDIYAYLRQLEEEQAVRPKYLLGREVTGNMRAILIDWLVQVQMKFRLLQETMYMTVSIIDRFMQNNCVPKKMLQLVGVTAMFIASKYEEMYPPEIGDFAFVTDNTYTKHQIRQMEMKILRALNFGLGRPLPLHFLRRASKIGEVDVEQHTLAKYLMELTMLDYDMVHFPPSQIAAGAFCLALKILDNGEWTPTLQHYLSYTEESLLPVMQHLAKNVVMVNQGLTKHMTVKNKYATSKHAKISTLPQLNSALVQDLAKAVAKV

[19] = Inhibition of angiogenesis in chick embryo model assessed as reduction in vessel growth at 26 nM incubated for 24 hrs; format: functional, Gallus gallus
In short: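 White leghorn eggs incubated at 37.5 °C, 62% humidity. At 70 h, albumen removed and shell windowed. From 75 h, 15 agarose pellets (from a 26 mM DMSO stock in 2% agarose; final concentration 26 nM) placed on the area vasculosa.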

MKN-45 [20] = test: Induction of apoptosis in human MKN45 assessed as accumulation at subG1 phase at 20 uM incubated for 7 days by flow cytometry (reference value: 10.9 +/- 3.2%); format: functional
[21] = target: Protein kinase C iota type (Homo sapiens) (UniProt P41743); test: Inhibition of PKCiota assessed as enzyme residual activity at 10 uM relative to untreated control; in short: as §1

Sequence of Platelet-derived growth factor receptor beta (Homo sapiens) (P09619 whole entry): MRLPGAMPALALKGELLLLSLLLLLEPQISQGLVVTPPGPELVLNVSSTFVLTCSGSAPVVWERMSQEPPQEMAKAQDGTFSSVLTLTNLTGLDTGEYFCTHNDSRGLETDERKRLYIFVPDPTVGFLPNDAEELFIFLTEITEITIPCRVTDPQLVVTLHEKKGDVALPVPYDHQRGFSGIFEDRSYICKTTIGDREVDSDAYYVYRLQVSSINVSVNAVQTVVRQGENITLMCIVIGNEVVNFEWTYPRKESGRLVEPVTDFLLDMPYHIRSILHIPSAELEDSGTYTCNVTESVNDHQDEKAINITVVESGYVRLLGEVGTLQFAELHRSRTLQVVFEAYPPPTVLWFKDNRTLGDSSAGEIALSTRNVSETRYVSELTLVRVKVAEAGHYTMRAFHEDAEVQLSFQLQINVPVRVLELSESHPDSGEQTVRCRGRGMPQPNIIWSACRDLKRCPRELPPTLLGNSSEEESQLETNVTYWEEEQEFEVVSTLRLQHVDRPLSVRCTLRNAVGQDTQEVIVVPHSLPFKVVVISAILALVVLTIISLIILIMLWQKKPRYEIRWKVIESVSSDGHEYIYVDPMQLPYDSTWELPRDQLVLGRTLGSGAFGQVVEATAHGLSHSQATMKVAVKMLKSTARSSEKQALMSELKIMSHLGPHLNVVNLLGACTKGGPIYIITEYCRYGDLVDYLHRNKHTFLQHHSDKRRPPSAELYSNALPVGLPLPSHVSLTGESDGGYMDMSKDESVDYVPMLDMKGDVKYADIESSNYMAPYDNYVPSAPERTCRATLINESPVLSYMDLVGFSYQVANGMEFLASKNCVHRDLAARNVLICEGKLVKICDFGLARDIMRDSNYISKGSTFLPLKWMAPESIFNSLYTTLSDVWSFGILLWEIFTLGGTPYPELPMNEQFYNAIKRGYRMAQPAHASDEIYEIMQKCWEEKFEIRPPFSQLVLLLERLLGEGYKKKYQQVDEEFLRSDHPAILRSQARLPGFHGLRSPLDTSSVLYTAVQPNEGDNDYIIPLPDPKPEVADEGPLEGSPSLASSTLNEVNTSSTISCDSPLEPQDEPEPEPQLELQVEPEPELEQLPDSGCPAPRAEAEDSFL

SMILES: COc1cc(C2=C(c3c[nH]c4cnccc34)C(=O)NC2=O)cc(OC)c1OC
- Activity [1]: 106%
- IC50 [2]: 18 nM
- Activity [3]: 75%
- Activity [4]: 103%
- viability at 0.5 µM (MOLM-14 [5]): 73.4%
- viability at 0.5 µM (MKN-45 [6]): 99.2%
- Activity [7]: 80%
- Activity [8]: 83%
- Activity (MKN-45 [9]): 12.8%
- IC50 [10]: 9 nM
- Activity [11]: 116%
- Activity [12]: 1%
- Activity [13]: 88%
- Activity [14]: 83%
- Activity (MKN-45 [15]): 15.8%
- viability at 1 µM (MOLM-14 [16]): 54.2%
- viability at 50 µM (MOLM-14 [17]): 2.4%
- Activity (HUVEC): 66.3%
- Activity [18]: 80%
- inhibition (INH) [19]: 32%
- Activity (MKN-45 [20]): 28.3%
- Activity [21]: 99%
